From ChEMBL document CHEMBL1134857, “The synthesis and biological evaluation of a novel series of antimicrobials of the oxazolidinone class” (Bioorg Med Chem Lett, 2002)
≈ marks a conversion by molar mass, not a printed value.

Columns and labels:
[1] = tested on: Enterococcus faecium; test: Minimum inhibitory concentration measured against Enterococcus faecium; format: functional
[2] = tested on: Moraxella catarrhalis; test: Minimum inhibitory concentration measured against Moraxella catarrhalis; format: functional
[3] = species: Rattus norvegicus; test: Inhibition of mitochondrial protein synthesis (MPS) in rat heart mitochondria; format: functional
Method in brief: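 Rat heart mitochondria were incubated at 1 mg/mL protein (Bradford) in buffer with translation components (ADP, amino acids). Incorporation of S35 methionine was followed for 1 h at 30 °C, then quenched with cold 5% TCA/5 mM methionine. Triplicate aliquots were filtered, washed and counted. Compounds were tested at 6–7 concentrations, ≤1% organic. IC50 came from the linear portion of the percent-of-control curve, as the mean of ≥2 experiments.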

[4] = tested on: Streptococcus pneumoniae; test: Minimum inhibitory concentration measured against Streptococcus pneumoniae; format: functional
[5] = target: T1, Amine oxidase [flavin-containing] B (Rattus norvegicus, UniProt P19643); test: Inhibition of Monoamine oxidase B in rat primary hepatocytes; format: cell-based, Hepatocyte
T1 sequence (P19643 whole entry): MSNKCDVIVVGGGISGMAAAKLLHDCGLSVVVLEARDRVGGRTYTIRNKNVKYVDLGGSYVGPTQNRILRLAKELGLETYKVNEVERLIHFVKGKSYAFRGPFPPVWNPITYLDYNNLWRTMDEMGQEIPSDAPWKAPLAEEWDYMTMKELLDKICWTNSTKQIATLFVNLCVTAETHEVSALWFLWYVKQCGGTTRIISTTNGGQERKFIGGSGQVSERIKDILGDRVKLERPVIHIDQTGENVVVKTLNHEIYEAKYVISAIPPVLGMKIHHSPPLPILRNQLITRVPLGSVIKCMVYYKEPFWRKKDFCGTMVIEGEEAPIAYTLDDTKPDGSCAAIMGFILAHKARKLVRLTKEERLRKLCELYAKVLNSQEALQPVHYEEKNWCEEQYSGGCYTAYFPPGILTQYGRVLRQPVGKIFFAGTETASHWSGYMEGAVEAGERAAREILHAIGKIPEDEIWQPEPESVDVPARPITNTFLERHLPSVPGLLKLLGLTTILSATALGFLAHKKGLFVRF

[6] = tested on: Staphylococcus epidermidis; test: Minimum inhibitory concentration measured against Staphylococcus epidermidis; format: functional
[7] = tested on: Staphylococcus aureus; test: Minimum inhibitory concentration measured against Staphylococcus aureus; format: functional
[8] = target: T1, Amine oxidase [flavin-containing] B; test: Compound was evaluated for inhibition of Mono aminoxidase B in rat primary hepatocytes; format: cell-based, Hepatocyte

SMILES	MIC [1]	MIC [2]	IC50 [3]	MIC [4]	IC50 [5]	MIC [6]	MIC [7]	IC50 [8]
CC(=O)NC[C@H]1CN(c2ccc(/C=C(\Br)c3ccc(C#N)cc3)c(F)c2)C(=O)O1	2 µg/mL (≈ 4.36 µM)	> 128 µg/mL	76 µM	0.5 µg/mL (≈ 1.09 µM)	> 150 µM	1 µg/mL (≈ 2.18 µM)	4 µg/mL (≈ 8.73 µM)	
CC(=O)NC[C@H]1CN(c2ccc(/C=C(\F)c3nccs3)c(F)c2)C(=O)O1	2 µg/mL (≈ 5.27 µM)	8 µg/mL (≈ 21.1 µM)		2 µg/mL (≈ 5.27 µM)	< 9.4 µM	2 µg/mL (≈ 5.27 µM)	2 µg/mL (≈ 5.27 µM)	
CC(=O)NC[C@H]1CN(c2ccc(/C=C(\F)S(=O)(=O)c3ccccc3)c(F)c2)C(=O)O1	8 µg/mL (≈ 18.3 µM)	64 µg/mL (≈ 147 µM)		8 µg/mL (≈ 18.3 µM)		8 µg/mL (≈ 18.3 µM)	8 µg/mL (≈ 18.3 µM)	
CC(=O)NC[C@H]1CN(c2ccc(/C=C(\Br)c3cccc(N)c3)c(F)c2)C(=O)O1	2 µg/mL (≈ 4.46 µM)	8 µg/mL (≈ 17.8 µM)		2 µg/mL (≈ 4.46 µM)		1 µg/mL (≈ 2.23 µM)	2 µg/mL (≈ 4.46 µM)	
CC(=O)NC[C@H]1CN(c2ccc(/C=C(\F)c3cccc(C#N)c3)c(F)c2)C(=O)O1	> 128 µg/mL	> 128 µg/mL	> 300 µM	2 µg/mL (≈ 5.03 µM)	> 300 µM	128 µg/mL (≈ 322 µM)	> 128 µg/mL	
CC(=O)NC[C@H]1CN(c2ccc(/C=C(\F)c3cnc(N)nc3)c(F)c2)C(=O)O1	8 µg/mL (≈ 20.5 µM)	32 µg/mL (≈ 82.2 µM)		8 µg/mL (≈ 20.5 µM)		4 µg/mL (≈ 10.3 µM)	16 µg/mL (≈ 41.1 µM)	
CC(=O)NC[C@H]1CN(c2ccc(/C=C(\F)c3cncnc3)c(F)c2)C(=O)O1	2 µg/mL (≈ 5.34 µM)	4 µg/mL (≈ 10.7 µM)		1 µg/mL (≈ 2.67 µM)	475 µM	1 µg/mL (≈ 2.67 µM)	2 µg/mL (≈ 5.34 µM)	
CC(=O)NC[C@H]1CN(c2ccc(/C=C(\Br)c3ccc(C(C)=O)cc3)c(F)c2)C(=O)O1	32 µg/mL (≈ 67.3 µM)	128 µg/mL (≈ 269 µM)		1 µg/mL (≈ 2.1 µM)		64 µg/mL (≈ 135 µM)	64 µg/mL (≈ 135 µM)	
CC(=O)NC[C@H]1CN(c2ccc(N3CCOCC3)c(F)c2)C(=O)O1 [LINEZOLID]	2 µg/mL (≈ 5.93 µM)	4 µg/mL (≈ 11.9 µM)	12 µM			1 µg/mL (≈ 2.96 µM)		17 µM
CC(=O)NC[C@H]1CN(c2ccc(/C=C(\F)c3cccc(C(C)=O)c3)c(F)c2)C(=O)O1	2 µg/mL (≈ 4.83 µM)	> 128 µg/mL	69 µM	1 µg/mL (≈ 2.41 µM)	> 300 µM	1 µg/mL (≈ 2.41 µM)	0.5 µg/mL (≈ 1.21 µM)	
CC(=O)NC[C@H]1CN(c2ccc(/C=C/c3cncc(C#N)c3)c(F)c2)C(=O)O1	2 µg/mL (≈ 5.26 µM)	16 µg/mL (≈ 42.1 µM)	9.4 µM	16 µg/mL (≈ 42.1 µM)	> 300 µM	2 µg/mL (≈ 5.26 µM)	4 µg/mL (≈ 10.5 µM)	
CC(=O)NC[C@H]1CN(c2ccc(/C=C(\F)c3cncc(C#N)c3)c(F)c2)C(=O)O1	1 µg/mL (≈ 2.51 µM)	4 µg/mL (≈ 10 µM)	< 0.1 µM	≤ 0.125 µg/mL	> 300 µM	0.5 µg/mL (≈ 1.26 µM)	1 µg/mL (≈ 2.51 µM)	
COc1ccncc1/C(Br)=C/c1ccc(N2C[C@H](CNC(C)=O)OC2=O)cc1F	2 µg/mL (≈ 4.31 µM)	32 µg/mL (≈ 68.9 µM)		2 µg/mL (≈ 4.31 µM)		4 µg/mL (≈ 8.62 µM)	8 µg/mL (≈ 17.2 µM)	

Second part, led by results:

MIC [1]	MIC [2]	IC50 [3]	MIC [4]	IC50 [5]	MIC [6]	MIC [7]	SMILES	IC50 [8]
< 0.125 µg/mL	2 µg/mL (≈ 4.35 µM)	1.3 µM	≤ 0.125 µg/mL	> 300 µM	0.25 µg/mL (≈ 0.544 µM)	1 µg/mL (≈ 2.18 µM)	CC(=O)NC[C@H]1CN(c2ccc(/C=C(\Br)c3cncc(C#N)c3)c(F)c2)C(=O)O1	
0.5 µg/mL (≈ 1.18 µM)	1 µg/mL (≈ 2.36 µM)		0.5 µg/mL (≈ 1.18 µM)		0.25 µg/mL (≈ 0.591 µM)	1 µg/mL (≈ 2.36 µM)	CC(=O)NC[C@H]1CN(c2ccc(/C=C(\Br)c3ccco3)c(F)c2)C(=O)O1	
1 µg/mL (≈ 2.1 µM)	4 µg/mL (≈ 8.42 µM)		1 µg/mL (≈ 2.1 µM)		1 µg/mL (≈ 2.1 µM)	2 µg/mL (≈ 4.21 µM)	CC(=O)NC[C@H]1CN(c2ccc(/C=C(\Br)c3cccc(C(C)=O)c3)c(F)c2)C(=O)O1	
1 µg/mL (≈ 2.3 µM)	16 µg/mL (≈ 36.8 µM)	14 µM	1 µg/mL (≈ 2.3 µM)	186 µM	2 µg/mL (≈ 4.61 µM)	8 µg/mL (≈ 18.4 µM)	CC(=O)NC[C@H]1CN(c2ccc(/C=C(\Br)c3ccncc3)c(F)c2)C(=O)O1	
1 µg/mL (≈ 2.68 µM)	8 µg/mL (≈ 21.4 µM)	1.6 µM	0.5 µg/mL (≈ 1.34 µM)	98 µM	0.25 µg/mL (≈ 0.67 µM)	4 µg/mL (≈ 10.7 µM)	CC(=O)NC[C@H]1CN(c2ccc(/C=C(\F)c3cccnc3)c(F)c2)C(=O)O1	
